Test results as given in ChEMBL document CHEMBL4270530, “Surmounting the resistance against EGFR inhibitors through the development of thieno[2,3-d]pyrimidine-based dual EGFR/HER2 inhibitors” (Eur J Med Chem, 2018).

Key:
Type in all cases: functional
[1] = test system: HOP-62; assay: Growth inhibition of human HOP62 cells assessed as cell growth at 10 uM incubated for 48 hrs by sulforhodamine B assay relative to control; details: HOP-62, 48 h, read-out: Activity
In short: (§1)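 NCI-60 one-dose screen run by the NCI Developmental Therapeutics Program at a single 10 µM concentration; growth percent read from the one-dose mean graph.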

[2] = test system: HOP-92; assay: Growth inhibition of human HOP92 cells assessed as cell growth at 10 uM incubated for 48 hrs by sulforhodamine B assay relative to control; details: HOP-92, 48 h, read-out: Activity; in short: as §1
[3] = test system: OVCAR-4; assay: Growth inhibition of human OVCAR4 cells assessed as cell growth at 10 uM incubated for 48 hrs by sulforhodamine B assay relative to control; details: OVCAR-4, 48 h, read-out: Activity; in short: as §1
[4] = test system: SF-268; assay: Growth inhibition of human SF268 cells assessed as cell growth at 10 uM incubated for 48 hrs by sulforhodamine B assay relative to control; details: SF-268, 48 h, read-out: Activity; in short: as §1
[5] = test system: SF-539; assay: Growth inhibition of human SF539 cells assessed as cell growth at 10 uM incubated for 48 hrs by sulforhodamine B assay relative to control; details: SF-539, 48 h, read-out: Activity; in short: as §1
[6] = test system: HCT-116; assay: Growth inhibition of human HCT116 cells assessed as cell growth at 10 uM incubated for 48 hrs by sulforhodamine B assay relative to control; details: HCT-116, 48 h, read-out: Activity; in short: as §1
[7] = test system: SW-620; assay: Growth inhibition of human SW620 cells assessed as cell growth at 10 uM incubated for 48 hrs by sulforhodamine B assay relative to control; details: SW-620, 48 h, read-out: Activity
In short: (§2)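 NCI-60 single-dose screen at 10 µM run by the NCI Developmental Therapeutics Program; growth percent read from the one-dose mean graph, with percent inhibition approximated from those growth-percent values.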

[8] = test system: RXF 393; assay: Growth inhibition of human RXF393 cells assessed as cell growth at 10 uM incubated for 48 hrs by sulforhodamine B assay relative to control; details: RXF 393, 48 h, read-out: Activity; in short: as §1
[9] = test system: LOX IMVI; assay: Growth inhibition of human LOXIMVI cells assessed as cell growth at 10 uM incubated for 48 hrs by sulforhodamine B assay relative to control; details: read-out: Activity; in short: as §1
[10] = test system: SF-295; assay: Growth inhibition of human SF295 cells assessed as cell growth at 10 uM incubated for 48 hrs by sulforhodamine B assay relative to control; details: SF-295, 48 h, read-out: Activity; in short: as §1
[11] = test system: SK-OV-3; assay: Growth inhibition of human SKOV3 cells at 10 uM incubated for 48 hrs by sulforhodamine B assay relative to control; details: SK-OV-3, 48 h, read-out: GI; in short: as §1
[12] = test system: Hs-578T; assay: Growth inhibition of human Hs 578T cells assessed as cell growth at 10 uM incubated for 48 hrs by sulforhodamine B assay relative to control; details: read-out: Activity; in short: as §1
[13] = test system: OVCAR-8; assay: Growth inhibition of human OVCAR8 cells assessed as cell growth at 10 uM incubated for 48 hrs by sulforhodamine B assay relative to control; details: OVCAR-8, 48 h, read-out: Activity; in short: as §1
[14] = test system: SN12C; assay: Growth inhibition of human SN12C cells assessed as cell growth at 10 uM incubated for 48 hrs by sulforhodamine B assay relative to control; details: read-out: Activity; in short: as §1
[15] = test system: SR; assay: Growth inhibition of human SR cells assessed as cell growth at 10 uM incubated for 48 hrs by sulforhodamine B assay relative to control; details: read-out: Activity; in short: as §2
[16] = test system: UACC-257; assay: Growth inhibition of human UACC257 cells assessed as cell growth at 10 uM incubated for 48 hrs by sulforhodamine B assay relative to control; details: UACC-257, 48 h, read-out: Activity; in short: as §2
[17] = test system: KM12; assay: Growth inhibition of human KM12 cells assessed as cell growth at 10 uM incubated for 48 hrs by sulforhodamine B assay relative to control; details: KM12, 48 h, read-out: Activity; in short: as §1
[18] = test system: SNB-19; assay: Growth inhibition of human SNB19 cells assessed as cell growth at 10 uM incubated for 48 hrs by sulforhodamine B assay relative to control; details: SNB-19, 48 h, read-out: Activity; in short: as §1
[19] = test system: HL-60(TB); assay: Growth inhibition of human HL-60(TB) cells assessed as cell growth at 10 uM incubated for 48 hrs by sulforhodamine B assay relative to control; details: HL-60, 48 h, read-out: Activity
In short: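 Single-dose (10 µM) screen across the full NCI-60 panel, run by the NCI Developmental Therapeutics Program. Read-out is growth percent relative to untreated control, taken from the NCI one-dose mean graph.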

[20] = test system: SK-MEL-5; assay: Growth inhibition of human SK-MEL-5 cells assessed as cell growth at 10 uM incubated for 48 hrs by sulforhodamine B assay relative to control; details: SK-MEL-5, 48 h, read-out: Activity; in short: as §1
[21] = test system: HCC 2998; assay: Growth inhibition of human HCC2998 cells assessed as cell growth at 10 uM incubated for 48 hrs by sulforhodamine B assay relative to control; details: HCC 2998, 48 h, read-out: Activity; in short: as §1
[22] = test system: CCRF-CEM; assay: Growth inhibition of human CCRF-CEM cells assessed as cell growth at 10 uM incubated for 48 hrs by sulforhodamine B assay relative to control; details: read-out: Activity; in short: as §1
[23] = test system: OVCAR-5; assay: Growth inhibition of human OVCAR5 cells assessed as cell growth at 10 uM incubated for 48 hrs by sulforhodamine B assay relative to control; details: OVCAR-5, 48 h, read-out: Activity; in short: as §1
[24] = test system: A549; assay: Growth inhibition of human A549/ATCC cells assessed as cell growth at 10 uM incubated for 48 hrs by sulforhodamine B assay relative to control; details: A549, 48 h, read-out: Activity; in short: as §1
[25] = test system: EKVX; assay: Growth inhibition of human EKVX cells at 10 uM incubated for 48 hrs by sulforhodamine B assay relative to control; details: read-out: GI; in short: as §1
[26] = test system: NCI-H460; assay: Growth inhibition of human NCI-H460 cells assessed as cell growth at 10 uM incubated for 48 hrs by sulforhodamine B assay relative to control; details: NCI-H460, 48 h, read-out: Activity; in short: as §1
[27] = test system: IGROV-1; assay: Growth inhibition of human IGROV1 cells at 10 uM incubated for 48 hrs by sulforhodamine B assay relative to control; details: IGROV-1, 48 h, read-out: GI; in short: as §1
[28] = test system: MDA-MB-231; assay: Growth inhibition of human MDA-MB-231 cells assessed as cell growth at 10 uM incubated for 48 hrs by sulforhodamine B assay relative to control; details: MDA-MB-231, 48 h, read-out: Activity; in short: as §1

| SMILES | growth at 10 µM [1] | growth at 10 µM [2] | growth at 10 µM [3] | growth at 10 µM [4] | growth at 10 µM [5] | growth at 10 µM [6] | growth at 10 µM [7] | growth at 10 µM [8] | growth at 10 µM [9] | growth at 10 µM [10] | inhibition of growth at 10 µM [11] | growth at 10 µM [12] | growth at 10 µM [13] | growth at 10 µM [14] | growth at 10 µM [15] | growth at 10 µM [16] | growth at 10 µM [17] | growth at 10 µM [18] | growth at 10 µM [19] | growth at 10 µM [20] | other results |
| --- | --- | --- | --- | --- | --- | --- | --- | --- | --- | --- | --- | --- | --- | --- | --- | --- | --- | --- | --- | --- | --- |
| Nc1ccc(-c2cc3c(Nc4ccc(OCc5cccc(F)c5)c(Cl)c4)ncnc3s2)cc1 | 62.3% | 45.8% | 54.8% | 52.1% | 57.4% | 50.7% | 74.1% | 52.5% | 24.5% | 47.8% | 100% | 77% | 63.1% | 48.4% | 14.5% | 18.3% | 24% | 77.3% | 48.2% | 57.7% | growth at 10 µM [21]: 38.6%; growth at 10 µM [22]: 23.9%; growth at 10 µM [23]: 77.9%; growth at 10 µM [24]: 21.2%; inhibition of growth at 10 µM [25]: 80%; growth at 10 µM [26]: 36.5%; inhibition of growth at 10 µM [27]: 60%; growth at 10 µM [28]: 13.4% |
| O=[N+]([O-])c1ccc(-c2cc3c(Nc4ccc(OCc5cccc(F)c5)c(Cl)c4)ncnc3s2)cc1 | 94.7% | 82.1% | 89.6% | 80.1% | 99.2% | 60.2% | 93.5% | 81.3% | 75.5% | 69.7% | 0% | 94.9% | 70.3% | 83.4% | 68.6% | 93.5% | 80% | 68% | 79.2% | 92.8% | growth at 10 µM [21]: 97.3%; growth at 10 µM [22]: 68.6%; growth at 10 µM [23]: 101%; growth at 10 µM [24]: 51.4%; inhibition of growth at 10 µM [25]: 20%; growth at 10 µM [26]: 42.2%; inhibition of growth at 10 µM [27]: 12%; growth at 10 µM [28]: 87.8% |
